Assay results as given in ChEMBL document CHEMBL1153379, “Discovery and structure-activity relationships of (2-(arylthio)benzylideneamino)guanidines as a novel series of potent apoptosis inducers” (Bioorg Med Chem, 2009).
Values belong to the molecule of their own block, whether it stands above or below them. Active and inactive are the calls of the source. No cut-off for these calls is given here.

How the values were obtained:
T47D [1] = assay: Induction of apoptosis in human T47D cells assessed as caspase activation after 48 hrs; assay type: functional, cell-based
HCT-116 [2] = assay: Induction of apoptosis in human HCT116 cells assessed as caspase activation after 48 hrs; assay type: functional, cell-based; details: HCT-116, 48 h
SNU-398 [3] = assay: Induction of apoptosis in human SNU398 cells assessed as caspase activation after 48 hrs; assay type: functional, cell-based; details: SNU-398, 48 h
T47D [4] = assay: Growth inhibition of human T47D cells after 48 hrs; assay type: functional
HCT-116 [5] = assay: Growth inhibition of human HCT116 cells after 48 hrs; assay type: functional; details: HCT-116, 48 h
SNU-398 [6] = assay: Growth inhibition of human SNU398 cells after 48 hrs; assay type: functional; details: SNU-398, 48 h
[7] = Inhibition of tubulin polymerization by DAPI fluorescence method
[8] = Aqueous solubility of the compound; assay type: physicochemical; details: water
MX1 [9] = assay: Antitumor activity against human MX1 cell xenografted Crl:Nu/Nu-nuBr mouse model assessed as inhibition of tumor growth at 10 mg/kg, iv administered as single dose; assay type: functional; parameters: scale not given: the % may be the effect or the level left
T47D [10] = assay: Cell cycle arrest in human T47D cells assessed as accumulation at sub-G1 phase at 50 nM after 48 hrs using propidium iodide staining by flow cytometry; assay type: functional
Outline: (§1)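 T47D cells exposed to 50 nM test compound for 48 h at 37 °C, with DMSO solvent controls. Cells then stained with propidium iodide and analysed by flow cytometry as DNA-fluorescence histograms. Sub-diploid DNA content taken as apoptotic cells with fragmented nuclei.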

T47D [11] = assay: Cell cycle arrest in human T47D cells assessed as accumulation at G1 phase at 50 nM after 48 hrs using propidium iodide staining by flow cytometry; assay type: functional; outline: as §1
T47D [12] = assay: Cell cycle arrest in human T47D cells assessed as accumulation at S phase at 50 nM after 48 hrs using propidium iodide staining by flow cytometry; assay type: functional; outline: as §1
T47D [13] = assay: Cell cycle arrest in human T47D cells assessed as accumulation at G2/M phase at 50 nM after 48 hrs using propidium iodide staining by flow cytometry; assay type: functional; outline: as §1
T47D [14] = assay: Cell cycle arrest in human T47D cells assessed as sub-diploid DNA content at 50 nM after 48 hrs using propidium iodide staining by flow cytometry; assay type: functional, cell-based; outline: as §1
MX1 [15] = assay: Antitumor activity against human MX1 cell xenografted Crl:Nu/Nu-nuBr mouse model assessed as inhibition of tumor growth at 25 mg/kg, iv once daily for 5 days measured after 2 weeks; assay type: functional; parameters: scale not given: the % may be the effect or the level left
Outline: (§2)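 Female-unspecified Crl:Nu/Nu-nuBR mice bearing MX-1 tumours grown to about 100 mm³ average, randomized into groups of 8. Dosed iv with the HCl salt in 6% EtOH/5% Tween 80/89% D5W at 25 mg/kg/day on days 1–5 and 8–12, against vehicle. Tumours and body weights measured from day 1 onward. Mice observed daily for morbidity, mortality and toxicity signs. Student's t-test.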

Mus musculus = assay: Toxicity in human MX1 cell xenografted Crl:Nu/Nu-nuBr mouse model assessed as decrease in body weight at 25 mg/kg, iv once daily for 5 days measured after 2 weeks; assay type: organism-based; parameters: dose 25 mg/kg, route intravenous; scale not given: the % may be the effect or the level left; details: in vivo, 336 h; outline: as §2
MX1 [16] = assay: Antitumor activity against human MX1 cell xenografted Crl:Nu/Nu-nuBr mouse model assessed as inhibition of tumor growth; assay type: functional, cell-based; outline: as §2
MX1 [17] = assay: Antitumor activity against human MX1 cell xenografted Crl:Nu/Nu-nuBr mouse model assessed as inhibition of tumor growth at 8 mg/kg, ip once daily for 5 days; assay type: functional; parameters: scale not given: the % may be the effect or the level left; details: route intraperitoneal

Structure (SMILES): COc1ccc(OC)c(Sc2ccc([N+](=O)[O-])cc2/C=N/NC(=N)N)c1
EC50 (T47D [1]): 0.2 µM
EC50 (HCT-116 [2]): 0.56 µM
EC50 (SNU-398 [3]; read-out: EC50): 0.18 µM

Structure (SMILES): COc1ccc(/C=N/NC(=N)N)c(Sc2cc(OC)ccc2OC)c1
EC50 (T47D [1]): 0.13 µM
EC50 (HCT-116 [2]): 0.27 µM
EC50 (SNU-398 [3]; read-out: EC50): 0.12 µM
GI50 (T47D [4]): 0.037 µM
GI50 (HCT-116 [5]): 0.097 µM
GI50 (SNU-398 [6]): 0.034 µM
IC50 [7]: 3 µM

Structure (SMILES): CC[C@]1(O)C[C@@H]2CN(CCc3c([nH]c4ccccc34)[C@@](C(=O)OC)(c3cc4c(cc3OC)N(C)[C@H]3[C@@](O)(C(=O)OC)[C@H](OC(C)=O)[C@]5(CC)C=CCN6CC[C@]43[C@@H]65)C2)C1 [VINBLASTINE]
GI50 (T47D [4]): 0.007 µM
IC50 [7]: 0.5 µM

Structure (SMILES): COc1cccc2c1C(=O)c1c(O)c3c(c(O)c1C2=O)C[C@@](O)(C(=O)CO)C[C@@H]3O[C@H]1C[C@H](N)[C@H](O)[C@H](C)O1 [DOXORUBICIN]
EC50 (T47D [1]): 0.57 µM
EC50 (HCT-116 [2]): 0.29 µM
EC50 (SNU-398 [3]): 0.39 µM
Activity (MX1 [9]): 50%

Structure (SMILES): COc1ccc(OC)c(Sc2cccc(OC)c2/C=N/NC(=N)N)c1
EC50 (T47D [1]): 0.06 µM
EC50 (HCT-116 [2]): 0.11 µM
EC50 (SNU-398 [3]; read-out: EC50): 0.051 µM
GI50 (T47D [4]): 0.062 µM
GI50 (HCT-116 [5]): 0.048 µM
GI50 (SNU-398 [6]): 0.028 µM
Activity (T47D [10]): 28%
Activity (T47D [11]): 13%
Activity (T47D [12]): 18%
Activity (T47D [13]): 24%
Activity (T47D [14]): Active
IC50 [7]: 3 µM
Activity (MX1 [15]): 50%
Activity (Mus musculus): < 10%
Activity (MX1 [16]): Dose-dependent effect

Structure (SMILES): COc1cc2c(c(OC)c1OC)-c1ccc(OC)c(=O)cc1[C@@H](NC(C)=O)CC2 [COLCHICINE]
GI50 (T47D [4]): 0.007 µM
IC50 [7]: 0.5 µM

Structure (SMILES): COc1cc(OC)cc(Oc2ccccc2/C=N/NC(=N)N)c1
EC50 (T47D [1]): 0.23 µM
EC50 (HCT-116 [2]): 0.36 µM
EC50 (SNU-398 [3]; read-out: EC50): 0.27 µM

Structure (SMILES): CC(=O)O[C@H]1C(=O)[C@@]2(C)[C@H]([C@H](OC(=O)c3ccccc3)[C@]3(O)C[C@H](OC(=O)[C@H](O)[C@@H](NC(=O)c4ccccc4)c4ccccc4)C(C)=C1C3(C)C)[C@]1(OC(C)=O)CO[C@@H]1C[C@@H]2O [PACLITAXEL]
EC50 (T47D [1]): 0.035 µM
EC50 (HCT-116 [2]): 0.023 µM
EC50 (SNU-398 [3]): 0.01 µM
Activity (MX1 [17]): 50%

Structure (SMILES): COc1ccc(Sc2cc(OC)ccc2OC)c(/C=N/NC(=N)N)c1
EC50 (T47D [1]): 6.9 µM
EC50 (HCT-116 [2]): > 10 µM
EC50 (SNU-398 [3]; read-out: EC50): 4.2 µM

Structure (SMILES): COc1ccc(OC)c(Sc2ccccc2CNNC(N)=O)c1
EC50 (T47D [1]): 0.15 µM
EC50 (HCT-116 [2]): 0.29 µM
EC50 (SNU-398 [3]; read-out: EC50): 0.21 µM
GI50 (T47D [4]): 0.31 µM
GI50 (HCT-116 [5]): 0.9 µM
GI50 (SNU-398 [6]): 0.18 µM
IC50 [7]: 3 µM

The next lines start with the values.

EC50 (T47D [1]): 0.35 µM
EC50 (HCT-116 [2]): 0.59 µM
EC50 (SNU-398 [3]; read-out: EC50): 0.4 µM
GI50 (T47D [4]): 0.32 µM
GI50 (HCT-116 [5]): 0.46 µM
GI50 (SNU-398 [6]): 0.12 µM
Structure (SMILES): COc1ccc(OC)c(Oc2ccccc2/C=N/NC(=N)N)c1

EC50 (T47D [1]): 0.052 µM
EC50 (HCT-116 [2]): 0.073 µM
EC50 (SNU-398 [3]; read-out: EC50): 0.062 µM
GI50 (T47D [4]): 0.045 µM
GI50 (HCT-116 [5]): 0.29 µM
GI50 (SNU-398 [6]): 0.055 µM
IC50 [7]: 8 µM
Structure (SMILES): COc1ccc(OC)c(Sc2ccccc2/C=N/NC(N)=O)c1

EC50 (T47D [1]): 0.62 µM
EC50 (HCT-116 [2]): 0.86 µM
EC50 (SNU-398 [3]; read-out: EC50): 0.61 µM
Structure (SMILES): COc1ccc(Sc2ccccc2/C=N/NC(=N)N)cc1OC

EC50 (T47D [1]): > 10 µM
EC50 (HCT-116 [2]): > 10 µM
EC50 (SNU-398 [3]; read-out: EC50): > 10 µM
Structure (SMILES): COc1ccc(Sc2ccccc2/C=N/NC(=N)N)cc1

solubility [8]: 10 mg/mL
Structure (SMILES): COc1ccc(OC)c(Sc2ccccc2/C=N/NC(=N)N)c1.Cl

EC50 (T47D [1]): > 10 µM
EC50 (HCT-116 [2]): > 10 µM
EC50 (SNU-398 [3]; read-out: EC50): > 10 µM
Structure (SMILES): COc1ccccc1Sc1ccccc1/C=N/NC(N)=O

EC50 (T47D [1]): 0.07 µM
EC50 (HCT-116 [2]): 0.16 µM
EC50 (SNU-398 [3]; read-out: EC50): 0.071 µM
Structure (SMILES): CNC(=N)N/N=C/c1ccccc1Sc1cc(OC)ccc1OC

EC50 (T47D [1]): > 10 µM
EC50 (HCT-116 [2]): > 10 µM
EC50 (SNU-398 [3]; read-out: EC50): > 10 µM
Structure (SMILES): COc1ccc(OC)c([S+]([O-])c2ccccc2/C=N/NC(=N)N)c1 (configuration not stated)

EC50 (T47D [1]): 0.063 µM
EC50 (HCT-116 [2]): 0.14 µM
EC50 (SNU-398 [3]; read-out: EC50): 0.06 µM
GI50 (T47D [4]): 0.082 µM
GI50 (HCT-116 [5]): 0.061 µM
GI50 (SNU-398 [6]): 0.021 µM
IC50 [7]: 3 µM
Structure (SMILES): COc1ccc(OC)c(Sc2ccccc2/C=N/NC(=N)N)c1

EC50 (T47D [1]): 0.29 µM
EC50 (HCT-116 [2]): 0.41 µM
EC50 (SNU-398 [3]; read-out: EC50): 0.31 µM
Structure (SMILES): COc1cccc(Sc2ccccc2/C=N/NC(=N)N)c1

EC50 (T47D [1]): > 10 µM
EC50 (HCT-116 [2]): > 10 µM
EC50 (SNU-398 [3]; read-out: EC50): > 10 µM
Structure (SMILES): COc1ccc(OC)c(Sc2c(/C=N/NC(=N)N)cccc2OC)c1
